Experimental data: ChEMBL document CHEMBL1125626, “Synthesis and structure-activity relationship of new cephalosporins with amino heterocycles at C-7. Dependence of the antibacterial spectrum and beta-lactamase stability on the pKa of the C-7 heterocycle” (1991)
In brackets after ≈: the same amount, converted by molar mass.

What was measured:
[1] = tested on: Escherichia coli; assay: Minimum inhibitory concentration against Escherichia coli DC2 (inoculum, 10e4 cfu per spot); assay type: functional
Outline: (§1)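 MIC in µg/mL, determined in Jewell and Permain growth medium with spot inoculation at 10^4 cfu per spot. P99 is described as a constitutive type I lactamase producer.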

[2] = tested on: Escherichia coli; assay: Minimum inhibitory concentration against Escherichia coli DCO (inoculum, 10e4 cfu per spot); assay type: functional; outline: as §1
[3] = tested on: Escherichia coli; assay: Minimum inhibitory concentration against Escherichia coli A8 (inoculum, 10e5 cfu per spot); assay type: functional
Outline: (§2)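 MIC in µg/mL, determined in Jewell and Permain growth medium with spot inoculation at 10^5 cfu per spot.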

[4] = tested on: Enterobacter cloacae; assay: Minimum inhibitory concentration against Enterobacter cloacae A13 (inoculum, 10e5 cfu per spot); assay type: functional; outline: as §2
[5] = tested on: Enterobacter cloacae; assay: Minimum inhibitory concentration against Enterobacter cloacae P99 (inoculum, 10e4 cfu per spot); assay type: functional; outline: as §1
[6] = tested on: Klebsiella aerogenes; assay: Minimum inhibitory concentration against Klebsiella aerogenes X5L (inoculum, 10e4 cfu per spot); assay type: functional; outline: as §1
[7] = tested on: Klebsiella aerogenes; assay: Minimum inhibitory concentration against Klebsiella aerogenes X6 (inoculum, 10e4 cfu per spot); assay type: functional; outline: as §1
[8] = tested on: Klebsiella pneumoniae; assay: Minimum inhibitory concentration against Klebsiella pneumoniae A24 (inoculum, 10e5 cfu per spot); assay type: functional; outline: as §2
[9] = tested on: Proteus mirabilis; assay: Minimum inhibitory concentration against Proteus mirabilis A18(inoculum, 10e5 cfu per spot); assay type: functional; outline: as §2
[10] = tested on: Pseudomonas aeruginosa; assay: Minimum inhibitory concentration against Pseudomonas aeruginosa A21 (inoculum, 10e5 cfu per spot); assay type: functional; outline: as §2
[11] = tested on: Staphylococcus aureus; assay: Minimum inhibitory concentration against Staphylococcus aureus A4 (inoculum, 10e5 cfu per spot); assay type: functional; outline: as §2
[12] = tested on: Staphylococcus aureus; assay: Minimum inhibitory concentration against Staphylococcus aureus A6 (inoculum, 10e5 cfu per spot); assay type: functional; outline: as §2
[13] = tested on: Streptococcus pyogenes; assay: Minimum inhibitory concentration against Streptococcus pyogenes (inoculum, 10e5 cfu per spot) A1; assay type: functional; outline: as §2
[14] = tested on: Serratia marcescens; assay: Minimum inhibitory concentration against Serratia marcescens A16 (inoculum, 10e5 cfu per spot); assay type: functional; outline: as §2
[15] = tested on: Enterobacter cloacae; assay: Minimum inhibitory concentration against Enterobacter cloacae P99 (inoculum, 10e4 cfu per spot)(type I lactamase producer); assay type: functional; outline: as §1
[16] = tested on: Escherichia coli; assay: Minimum inhibitory concentration against Escherichia coli X4 (inoculum, 10e4 cfu per spot)
[17] = tested on: Proteus vulgaris; assay: Minimum inhibitory concentration against Proteus vulgaris Pv9 (inoculum, 10e5 cfu per spot)
[18] = tested on: Escherichia coli; assay: Minimum inhibitory concentration against Escherichia coli TEM X3 (inoculum, 10e4 cfu per spot)(TEM I type lactamase producer)
[19] = tested on: Proteus mirabilis; assay: Minimum inhibitory concentration against Proteus mirabilis A18 (inoculum, 10e5 cfu per spot); assay type: functional; outline: as §2

MIC [1]	MIC [2]	MIC [3]	MIC [4]	MIC [5]	MIC [6]	MIC [7]	MIC [8]	MIC [9]	MIC [10]	MIC [11]	MIC [12]	MIC [13]	MIC [14]	MIC [15]	MIC [16]	MIC [17]	MIC [18]	MIC [19]	Structure (SMILES)
< 0.03 µg/mL	0.5 µg/mL (≈ 0.902 µM)	2 µg/mL (≈ 3.61 µM)	≥ 128 µg/mL	2 µg/mL (≈ 3.61 µM)	≥ 128 µg/mL	2 µg/mL (≈ 3.61 µM)	1 µg/mL (≈ 1.8 µM)	4 µg/mL (≈ 7.21 µM)	≥ 128 µg/mL	8 µg/mL (≈ 14.4 µM)	2 µg/mL (≈ 3.61 µM)	2 µg/mL (≈ 3.61 µM)	64 µg/mL (≈ 115 µM)	≥ 128 µg/mL	0.25 µg/mL (≈ 0.451 µM)	64 µg/mL (≈ 115 µM)	2 µg/mL (≈ 3.61 µM)		CC(=O)OCC1=C(C(=O)OC(c2ccccc2)c2ccccc2)N2C(=O)[C@@H](Nc3nc4ccccc4[nH]3)C2SC1 (some centres undefined)
0.5 µg/mL (≈ 1.12 µM)	0.5 µg/mL (≈ 1.12 µM)	2 µg/mL (≈ 4.49 µM)	256 µg/mL (≈ 575 µM)	1 µg/mL (≈ 2.24 µM)	256 µg/mL (≈ 575 µM)	1 µg/mL (≈ 2.24 µM)	2 µg/mL (≈ 4.49 µM)		> 256 µg/mL	64 µg/mL (≈ 144 µM)	2 µg/mL (≈ 4.49 µM)	4 µg/mL (≈ 8.98 µM)	> 256 µg/mL	> 256 µg/mL	0.5 µg/mL (≈ 1.12 µM)	> 256 µg/mL	4 µg/mL (≈ 8.98 µM)	32 µg/mL (≈ 71.8 µM)	CC(=O)OCC1=C(C(=O)OC(C)(C)C)N2C(=O)[C@@H](Nc3nc4ccc[nH]c-4n3)C2SC1 (some centres undefined)
< 0.03 µg/mL	0.12 µg/mL (≈ 0.191 µM)	0.25 µg/mL (≈ 0.399 µM)	> 256 µg/mL	0.25 µg/mL (≈ 0.399 µM)	64 µg/mL (≈ 102 µM)	0.25 µg/mL (≈ 0.399 µM)	4 µg/mL (≈ 6.38 µM)		> 256 µg/mL	16 µg/mL (≈ 25.5 µM)	2 µg/mL (≈ 3.19 µM)	0.5 µg/mL (≈ 0.798 µM)	64 µg/mL (≈ 102 µM)	32 µg/mL (≈ 51.1 µM)	0.12 µg/mL (≈ 0.191 µM)	16 µg/mL (≈ 25.5 µM)	1 µg/mL (≈ 1.6 µM)	0.5 µg/mL (≈ 0.798 µM)	Cn1nnnc1SCC1=C(C(=O)OC(c2ccccc2)c2ccccc2)N2C(=O)[C@@H](Nc3nc4cc(O)ccc4[nH]3)C2SC1 (some centres undefined)
1 µg/mL (≈ 2.13 µM)	8 µg/mL (≈ 17.1 µM)	4 µg/mL (≈ 8.54 µM)	64 µg/mL (≈ 137 µM)	8 µg/mL (≈ 17.1 µM)	16 µg/mL (≈ 34.1 µM)	8 µg/mL (≈ 17.1 µM)	4 µg/mL (≈ 8.54 µM)		> 256 µg/mL	> 256 µg/mL	> 256 µg/mL	16 µg/mL (≈ 34.1 µM)	64 µg/mL (≈ 137 µM)	16 µg/mL (≈ 34.1 µM)	4 µg/mL (≈ 8.54 µM)	64 µg/mL (≈ 137 µM)	8 µg/mL (≈ 17.1 µM)	> 256 µg/mL	Cc1nnc(SCC2=C(C(=O)OC(C)(C)C)N3C(=O)[C@@H](NC4=NCCN4)C3SC2)s1 (some centres undefined)
0.25 µg/mL (≈ 0.44 µM)	8 µg/mL (≈ 14.1 µM)	16 µg/mL (≈ 28.1 µM)	≥ 128 µg/mL	32 µg/mL (≈ 56.3 µM)	≥ 128 µg/mL	16 µg/mL (≈ 28.1 µM)	8 µg/mL (≈ 14.1 µM)		≥ 128 µg/mL	8 µg/mL (≈ 14.1 µM)	4 µg/mL (≈ 7.03 µM)	8 µg/mL (≈ 14.1 µM)	≥ 128 µg/mL	≥ 128 µg/mL	8 µg/mL (≈ 14.1 µM)	≥ 128 µg/mL	32 µg/mL (≈ 56.3 µM)	8 µg/mL (≈ 14.1 µM)	CC(=O)OCC1=C(C(=O)OC(c2ccccc2)c2ccccc2)N2C(=O)[C@@H](Nc3nc4c(C)cccc4[nH]3)C2SC1 (some centres undefined)
0.5 µg/mL (≈ 1.12 µM)	4 µg/mL (≈ 8.98 µM)	8 µg/mL (≈ 18 µM)	32 µg/mL (≈ 71.8 µM)	2 µg/mL (≈ 4.49 µM)	> 256 µg/mL	8 µg/mL (≈ 18 µM)	32 µg/mL (≈ 71.8 µM)		> 256 µg/mL	256 µg/mL (≈ 575 µM)	256 µg/mL (≈ 575 µM)	8 µg/mL (≈ 18 µM)	> 256 µg/mL	> 256 µg/mL	2 µg/mL (≈ 4.49 µM)	> 256 µg/mL	32 µg/mL (≈ 71.8 µM)	16 µg/mL (≈ 35.9 µM)	CC(=O)OCC1=C(C(=O)OC(C)(C)C)N2C(=O)[C@@H](Nc3nc4cc[nH]cc-4n3)C2SC1 (some centres undefined)
2 µg/mL (≈ 4.46 µM)	4 µg/mL (≈ 8.92 µM)	2 µg/mL (≈ 4.46 µM)	4 µg/mL (≈ 8.92 µM)	2 µg/mL (≈ 4.46 µM)	4 µg/mL (≈ 8.92 µM)	4 µg/mL (≈ 8.92 µM)	4 µg/mL (≈ 8.92 µM)		> 256 µg/mL	> 256 µg/mL	> 256 µg/mL	128 µg/mL (≈ 285 µM)	> 256 µg/mL	4 µg/mL (≈ 8.92 µM)	2 µg/mL (≈ 4.46 µM)	> 256 µg/mL	2 µg/mL (≈ 4.46 µM)	256 µg/mL (≈ 571 µM)	CC1=C(C(=O)OC(c2ccccc2)c2ccccc2)N2C(=O)[C@@H](NC3=NCCN3)C2SC1 (some centres undefined)
0.06 µg/mL (≈ 0.103 µM)	0.5 µg/mL (≈ 0.855 µM)	0.5 µg/mL (≈ 0.855 µM)	> 256 µg/mL	0.5 µg/mL (≈ 0.855 µM)	128 µg/mL (≈ 219 µM)	1 µg/mL (≈ 1.71 µM)	1 µg/mL (≈ 1.71 µM)		> 256 µg/mL	64 µg/mL (≈ 109 µM)	8 µg/mL (≈ 13.7 µM)	1 µg/mL (≈ 1.71 µM)	> 256 µg/mL	> 256 µg/mL	0.5 µg/mL (≈ 0.855 µM)	128 µg/mL (≈ 219 µM)	4 µg/mL (≈ 6.84 µM)	8 µg/mL (≈ 13.7 µM)	CC(=O)OCC1=C(C(=O)OC(c2ccccc2)c2ccccc2)N2C(=O)[C@@H](Nc3nc4cc(CO)ccc4[nH]3)C2SC1 (some centres undefined)
